{"source": "paper PMC8771160", "about": "(Oncology Reports, 2022)", "key": {"DG75": {"system": "DG75", "assay": "Cell proliferation assay", "type": "cell-based", "details": "KSHV (−) cell line DG75, 24 h", "procedure,_shortened": "(§1)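 PEL lines, KSHV-negative B-lymphoma lines or PBMCs were seeded at 1×10^4 cells/well and cultured with or without test compound at 37°C for 24 h. Cell Count Reagent SF was added (10 µl to 90 µl suspension) for 2 h at 37°C, and OD was read at 450 nm. Viability is expressed as % of untreated cells.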"}, "Ramos": {"system": "Ramos", "assay": "Cell proliferation assay", "type": "cell-based", "details": "KSHV (−) cell line Ramos, 24 h", "procedure,_shortened": "as §1"}, "HBL6": {"system": "HBL6", "assay": "Cell proliferation assay", "type": "cell-based", "details": "KSHV (+) cell line HBL6, 24 h", "procedure,_shortened": "as §1"}, "BCBL1": {"system": "BCBL1", "assay": "Cell proliferation assay", "type": "cell-based", "details": "KSHV (+) cell line BCBL1, 24 h", "procedure,_shortened": "as §1"}, "BC3": {"system": "BC3", "assay": "Cell proliferation assay", "type": "cell-based", "details": "KSHV (+) cell line BC3, 24 h", "procedure,_shortened": "as §1"}, "[1]": {"system": "KSHV-uninfected B cell lines", "assay": "Cell proliferation assay, KSHV-uninfected B cell lines as a group", "type": "cell-based", "details": "6.25 and 12.5 µM, 24 h", "procedure,_shortened": "as §1"}, "HIV RT": {"system": "HIV RT", "details": "cited from earlier work"}, "[2]": {"system": "influenza virus endonuclease", "details": "cited from earlier work"}, "HCV NS5B": {"system": "HCV NS5B", "details": "cited from earlier work"}, "[3]": {"system": "cancer cell proliferation", "details": "cited from earlier work"}}}
{"substance": "1,1,1′,1′-tetramethyl [60]fullerenodipyrrolidinium diiodide [Derivative #1]", "values": [{"measurement": "CC50", "setting": "DG75", "value": 23.4, "unit": "µM"}, {"measurement": "CC50", "setting": "Ramos", "value": 24.9, "unit": "µM"}, {"measurement": "CC50", "setting": "HBL6", "value": 19.7, "unit": "µM"}, {"measurement": "CC50", "setting": "BCBL1", "value": "> 25", "unit": "µM"}, {"measurement": "CC50", "setting": "BC3", "value": 15.5, "unit": "µM"}, {"measurement": "viability of DG75 and Ramos cells compared with the controls", "setting": "[1]", "value": "increased the viability"}, {"measurement": "HIV RT inhibitory activity", "setting": "HIV RT", "value": "displayed HIV RT inhibitory activity"}, {"measurement": "influenza virus endonuclease inhibitory activity", "setting": "[2]", "value": "inhibitory activities"}, {"measurement": "HCV NS5B inhibitory activity", "setting": "HCV NS5B", "value": "inhibiting"}, {"measurement": "cancer cell proliferation", "setting": "[3]", "value": "suppressed cancer cell proliferation"}]}
